Variants at the floor of the assay were thinned out.
B1: tRNA (parent)
chain: GUUCCGUUGGCGUAAUGGUAACGCGUCUCCCUCCUAAGGAGAAGACUGCGGGUUCGAGUCCCGUACGGAACG

Variants of: B1
Assay: yeast fitness relative to wild type (ratio to wild type); higher = fitter; tRNA-Arg(CCU), competitive growth, 37 C, YPD
How it was run: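 A pool of Saccharomyces cerevisiae strains, each with a tRNA-Arg(CCU) gene variant at the native genomic locus, was competed in YPD at 37°C for 24 hours across six parallel replicates. The variants had been chemically synthesised at a 3% per-site mutation rate over 69 sites, and gene amplicons before and after competition were read by 100-nucleotide paired-end sequencing. Darwinian fitness relative to wild type rested on changes in genotype frequencies. Genotypes required ≥ 100 starting reads, and estimates < 0.5 were set to 0.5.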
Work on C5U C11U C46G yielded a yeast fitness of 0.7. In the case of C5U A36G C49U A69C, the yeast fitness is reported as ≤ 0.5. In the case of C5U C11U A21C C24U U26C U28A C31G C49G, the yeast fitness is reported as ≤ 0.5. In the case of C5U C11U A14G A15G G48C, the yeast fitness is reported as ≤ 0.5. Work on C5U A36U A65U yielded a yeast fitness of 0.712. With C5U A14C C29U C33A C49U C55G the yeast fitness was ≤ 0.5. C5G U59A A65G showed a yeast fitness of 0.667. With C5U A21C U54C A65U the yeast fitness was 0.643. For C5U A42U A43G, the yeast fitness was 0.63. For C5U A40U G56A G67C, the yeast fitness was ≤ 0.5. In the case of C5U A21U U64A, the yeast fitness is reported as ≤ 0.5. With C5U C11U C46U A65U A69U the yeast fitness was 0.563. In the case of C5U A40C U47C A65U, the yeast fitness is reported as ≤ 0.5. With C5U A42G C49U A65C the yeast fitness was ≤ 0.5. With C5U A36G A65G A70C the yeast fitness was ≤ 0.5. For C5U A14C C34G A37U A40U, the yeast fitness was ≤ 0.5. With C5U A36C U54A the yeast fitness was ≤ 0.5. With C5G U47C U59A the yeast fitness was ≤ 0.5. With C5U A14U C31G U59A C61U the yeast fitness was ≤ 0.5. In the case of C5U C11A A14G, the yeast fitness is reported as ≤ 0.5. With C5G U53G A65U the yeast fitness was 0.612. C5U A40G showed a yeast fitness of 1.01. For C5U A40U, the yeast fitness was 0.833. For C5U C22G A40G A70G, the yeast fitness was ≤ 0.5. Variant C5U A37U A65G has a yeast fitness of 0.57. Variant C5G U47C C61G has a yeast fitness of 0.519. Variant C5G U54A has a yeast fitness of 0.666. For C5G U54G, the yeast fitness was 0.654. For C5U A20U U26A G52A, the yeast fitness was ≤ 0.5. With C5U A15U C29U C31U C34U U64C the yeast fitness was ≤ 0.5. Work on C5U A37C A70C yielded a yeast fitness of 0.631. In the case of C5U A21G A45G, the yeast fitness is reported as 0.638. For C5U A21G C24A A42C G63A, the yeast fitness was ≤ 0.5. With C5U A43G the yeast fitness was 0.966. Work on C5U A43U yielded a yeast fitness of 0.918. Work on C5G U47G yielded a yeast fitness of 0.611. C5G U47C showed a yeast fitness of 0.745. For C5U A14C A21G C30G C34U G39A C55U, the yeast fitness was ≤ 0.5. With C5U A15U A21G C49U the yeast fitness was ≤ 0.5. In the case of C5U A15G C22G G41A A45U U47A C62U, the yeast fitness is reported as ≤ 0.5. In the case of C5U A21G U28C A36G A69G, the yeast fitness is reported as 0.599. For C5U A21U C33U G50A U59C, the yeast fitness was ≤ 0.5. In the case of C5U C11A A21G A40U G68C, the yeast fitness is reported as ≤ 0.5. Variant C5U C22A G25A has a yeast fitness of 0.781. C5G U59C showed a yeast fitness of 0.852. In the case of C5G U59G, the yeast fitness is reported as 0.62. C5U A15C G58A showed a yeast fitness of 0.569. Work on C5G U47C A65C yielded a yeast fitness of 0.558. With C5U C11A A14G A42G C55U A65U the yeast fitness was ≤ 0.5. For C5U C11U A45U A70C, the yeast fitness was 0.725. In the case of C5G U47A C62G G63A, the yeast fitness is reported as ≤ 0.5. In the case of C5U A20U G23C C31U U54C, the yeast fitness is reported as ≤ 0.5. C5U C22G C29A A45U gave a yeast fitness of 0.627. With C5U A20G A43G A65U the yeast fitness was ≤ 0.5. For C5U, the yeast fitness was 0.987. For C5U A15G C46G, the yeast fitness was 0.892. In the case of C5U C11A G44C, the yeast fitness is reported as ≤ 0.5. In the case of C5U C11G C24G, the yeast fitness is reported as ≤ 0.5. With C5U A14G A15U U28A C33G G41C G56A the yeast fitness was ≤ 0.5. For C5U A21U U32A A40U C60G, the yeast fitness was 0.694. In the case of C5U A15C C27U C29U A57C, the yeast fitness is reported as ≤ 0.5. C5U C11G U19G C24G C30U showed a yeast fitness of 0.547. For C5U C11U A36U C60A, the yeast fitness was ≤ 0.5. In the case of C5U A37C U54A, the yeast fitness is reported as ≤ 0.5. With C5U A14U U19C G48A C66U the yeast fitness was ≤ 0.5. With C5U A37U the yeast fitness was 0.732. In the case of C5U A37C, the yeast fitness is reported as 0.764. For C5U C11G C24U A42C, the yeast fitness was 0.552. In the case of C5U A14C C31G A43U C60G, the yeast fitness is reported as ≤ 0.5. With C5U A21G the yeast fitness was 0.981. Variant C5U C22A C27G has a yeast fitness of 0.569. With C5U A40U A57U the yeast fitness was ≤ 0.5. C5U A20C A43G showed a yeast fitness of 0.658. With C5U A20C C22U A36G G52C the yeast fitness was ≤ 0.5. In the case of C5U C11U C33G A43C, the yeast fitness is reported as ≤ 0.5. For C5U A20U U26A A65C G67C, the yeast fitness was ≤ 0.5. Work on C5U A21U C30G A70U yielded a yeast fitness of 0.651. With C5U A14G A45G A69C the yeast fitness was ≤ 0.5. With C5U A40C G48A the yeast fitness was 0.592. C5U A57G C66U gave a yeast fitness of 0.655. For C5U A15U C30G C33G A40G A42G A43U U54G, the yeast fitness was ≤ 0.5. With C5U C22G A40G C46U C62U the yeast fitness was ≤ 0.5. Variant C5U C11U G38A G58C C61U C66U has a yeast fitness of 0.573. With C5U C11A U28G G44C the yeast fitness was ≤ 0.5. Variant C5U A20U G67A A70G has a yeast fitness of 0.933. In the case of C5U C11U A15G C34U G44C U47G, the yeast fitness is reported as ≤ 0.5. In the case of C5U A20C U26G C30U C49U C66G, the yeast fitness is reported as ≤ 0.5. Variant C5U A37U A69U has a yeast fitness of 0.634. In the case of C5U C11G U19G C24G C30U C61U, the yeast fitness is reported as ≤ 0.5. For C5U A36G G51C, the yeast fitness was ≤ 0.5. In the case of C5U A45G C49G U59C C60U A69C, the yeast fitness is reported as ≤ 0.5. Variant C5U A43G C62A has a yeast fitness of 0.588. For C5U C11A A21C C27G G68C, the yeast fitness was ≤ 0.5. Variant C5U A70C has a yeast fitness of 1.06. With C5U A45U G68C the yeast fitness was 0.531. Variant C5U A15G A70U has a yeast fitness of 0.696. In the case of C5U A45U G56A, the yeast fitness is reported as 0.715. Variant C5U A36G A45U has a yeast fitness of 1.01. In the case of C5U A37U C49A G56C, the yeast fitness is reported as ≤ 0.5. With C5U A14C C46A the yeast fitness was 0.548. Variant C5U A14C C46G has a yeast fitness of 0.561. For C5U A15C U32A G52C C62G U64C, the yeast fitness was ≤ 0.5. For C5U A20G C46G C49G, the yeast fitness was ≤ 0.5. For C5U C11U G25A A37G C46G G51C A57C C61U, the yeast fitness was ≤ 0.5. C5U A36U gave a yeast fitness of 0.632. With C5U A36G the yeast fitness was 1. In the case of C5U A36C, the yeast fitness is reported as 0.69. C5U A21G C22G A43U showed a yeast fitness of 0.533. With C5U A20C G23C C24U C31U the yeast fitness was ≤ 0.5. In the case of C5U A42G A45G C55G, the yeast fitness is reported as ≤ 0.5. With C5U A36G G52C the yeast fitness was ≤ 0.5. For C5U A14U C27G, the yeast fitness was ≤ 0.5. Variant C5U A45C U53G has a yeast fitness of 0.574. With C5U A20U A36G A65U the yeast fitness was ≤ 0.5. C5U C11G C29G gave a yeast fitness of 0.733. In the case of C5U A40G G50C A57C G58C, the yeast fitness is reported as ≤ 0.5. In the case of C5U A15C C34G A37G A65G, the yeast fitness is reported as ≤ 0.5. C5G U53A showed a yeast fitness of 0.658. For C5G U53C, the yeast fitness was 0.866. With C5U A40C A42G G68A the yeast fitness was ≤ 0.5. For C5U A20G A21G C31U, the yeast fitness was ≤ 0.5. Variant C5G U47A G68C has a yeast fitness of 0.565. Work on C5U A20U C62A G67A A70G yielded a yeast fitness of 0.747. C5U A40C C46A gave a yeast fitness of 0.794. With C5U C11G C24U A42C G67A the yeast fitness was ≤ 0.5. For C5U C22G C29A A45U C55U, the yeast fitness was ≤ 0.5. Work on C5U A65U G68C yielded a yeast fitness of 0.541. With C5U A20C G44C the yeast fitness was 0.573. For C5U A14U C24G, the yeast fitness was ≤ 0.5. Work on C5U A14G U28C yielded a yeast fitness of 0.562. Work on C5U C11U C61G G63C yielded a yeast fitness of 0.546. In the case of C5U A21G G67A, the yeast fitness is reported as 0.629. C5U C11G C31U G41C U54G showed a yeast fitness of 0.746. With C5U A21U A57U A65U the yeast fitness was ≤ 0.5. C5U A15U C29U C31U C34U showed a yeast fitness of 0.519. In the case of C5U C11U A15C U28A C62U C66A, the yeast fitness is reported as ≤ 0.5. C5U A21U A57U C60A G68C gave a yeast fitness of 0.566. Variant C5U C22A C60G has a yeast fitness of 0.628. For C5U A37U A57U A69C, the yeast fitness was ≤ 0.5. C5U A37U G56C gave a yeast fitness of 0.686. With C5U A14G U28C U64C the yeast fitness was ≤ 0.5. C5U A14U A15C gave a yeast fitness of 0.727. C5U A15G A20C U26C G41C G67C showed a yeast fitness of 0.593. With C5U A20G U32G C33G C55U the yeast fitness was ≤ 0.5. For C5U C11G U32A U35G C55A C61G, the yeast fitness was ≤ 0.5. For C5U A15U G51C C61G C62G, the yeast fitness was 0.776. With C5U A20U C60A the yeast fitness was ≤ 0.5. With C5U C11U A15G G48C the yeast fitness was 0.553. For C5U A14C A42G A65C, the yeast fitness was ≤ 0.5. Work on C5U A37U A42U U59A yielded a yeast fitness of 0.537. In the case of C5U A14U C49G A65U, the yeast fitness is reported as ≤ 0.5. In the case of C5U A20C A69U, the yeast fitness is reported as 0.771. With C5U A20G C49G G52A A57C the yeast fitness was ≤ 0.5. In the case of C5U C22G C29G G68C, the yeast fitness is reported as ≤ 0.5. C5U A21U C30G C62U showed a yeast fitness of 0.57. C5U A43U C49U C61G showed a yeast fitness of 0.532. With C5U A43U C49U C61U the yeast fitness was ≤ 0.5. In the case of C5U A36U G67A, the yeast fitness is reported as ≤ 0.5. In the case of C5U C11U A36U C66U, the yeast fitness is reported as ≤ 0.5. C5U C11G gave a yeast fitness of 0.597. With C5U A15U C29U C31U C34U C66A the yeast fitness was ≤ 0.5. Work on C5U A21G U26A yielded a yeast fitness of 0.738. In the case of C5U C22G, the yeast fitness is reported as 0.991. Work on C5U C22A yielded a yeast fitness of 0.84. With C5U A40G A43G C55U the yeast fitness was ≤ 0.5. C5U C22G A70U showed a yeast fitness of 0.754. In the case of C5U A14G U16A C30U, the yeast fitness is reported as ≤ 0.5.
